Laboratory results as given in ChEMBL document CHEMBL4680130, “Substituted 4-phenylthiazoles: Development of potent and selective A, A and dual A/A adenosine receptor antagonists” (Eur J Med Chem, 2020).
pIC50, pKi: −log10 of the molar value.

Key:
Adenosine receptor A1 [1] = biological target: T1, Adenosine receptor A1 (Homo sapiens, UniProt P30542); test: Displacement of [3H]CCPA from human adenosine receptor A1 expressed in CHO cell membranes incubated for 90 mins by radioligand competition assay; parameters: species or system Cell membrane
T1 sequence (P30542 whole entry): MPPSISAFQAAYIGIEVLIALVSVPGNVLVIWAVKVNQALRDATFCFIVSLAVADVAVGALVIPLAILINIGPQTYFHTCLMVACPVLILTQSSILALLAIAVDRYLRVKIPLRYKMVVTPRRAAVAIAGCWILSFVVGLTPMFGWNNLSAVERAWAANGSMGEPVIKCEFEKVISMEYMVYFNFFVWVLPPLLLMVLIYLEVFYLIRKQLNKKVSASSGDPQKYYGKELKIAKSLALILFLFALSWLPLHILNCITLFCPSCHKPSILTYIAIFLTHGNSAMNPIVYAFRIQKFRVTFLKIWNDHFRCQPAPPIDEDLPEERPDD

Adenosine receptor A1 [2] = biological target: T2, Adenosine receptor A1 (Rattus norvegicus, UniProt P25099); test: Displacement of [3H]CCPA from adenosine receptor A1 in rat brain cortex membranes incubated for 90 mins by radioligand competition assay; format: cell membranes, Cell membrane
T2 sequence (P25099 whole entry): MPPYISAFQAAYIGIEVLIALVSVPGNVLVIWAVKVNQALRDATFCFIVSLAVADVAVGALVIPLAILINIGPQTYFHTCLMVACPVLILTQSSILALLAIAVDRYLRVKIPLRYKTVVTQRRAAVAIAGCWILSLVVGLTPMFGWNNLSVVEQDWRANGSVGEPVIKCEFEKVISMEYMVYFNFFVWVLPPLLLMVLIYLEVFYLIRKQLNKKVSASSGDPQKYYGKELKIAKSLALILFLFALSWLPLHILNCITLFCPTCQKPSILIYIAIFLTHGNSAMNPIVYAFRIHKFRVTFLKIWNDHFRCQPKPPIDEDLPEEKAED

Adenosine receptor A2a [3] = biological target: T3, Adenosine receptor A2a (Homo sapiens, UniProt P29274); test: Displacement of [3H]MSX2 from human adenosine receptor A2A expressed in HEK293 cell membranes incubated for 30 mins by radioligand competition assay; parameters: species or system Cell membrane
Adenosine receptor A2a [4] = biological target: Adenosine receptor A2a (Rattus norvegicus, UniProt P30543); test: Displacement of [3H]MSX2 from adenosine receptor A2A in rat brain striatum membranes incubated for 30 mins by radioligand competition assay; format: cell membranes, Cell membrane
Adenosine receptor A2b = biological target: T4, Adenosine receptor A2b (Homo sapiens, UniProt P29275); test: Displacement of [3H]PSB-603 from human adenosine receptor A2B expressed in CHO cell membranes incubated for 75 mins by radioligand competition assay; parameters: species or system Cell membrane
T4 sequence (P29275 whole entry): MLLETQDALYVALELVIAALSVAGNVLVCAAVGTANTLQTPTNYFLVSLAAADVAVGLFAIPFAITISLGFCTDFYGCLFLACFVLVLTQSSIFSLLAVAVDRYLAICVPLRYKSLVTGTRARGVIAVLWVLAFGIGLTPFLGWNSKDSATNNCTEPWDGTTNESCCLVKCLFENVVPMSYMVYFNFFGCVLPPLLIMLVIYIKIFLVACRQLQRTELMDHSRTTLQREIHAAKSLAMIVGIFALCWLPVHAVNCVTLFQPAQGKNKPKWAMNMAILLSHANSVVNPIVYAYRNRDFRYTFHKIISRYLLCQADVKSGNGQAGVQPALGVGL

Adenosine receptor A3 [5] = biological target: T5, Adenosine receptor A3 (Homo sapiens, UniProt P0DMS8); test: Displacement of [3H]PSB-11 from human adenosine receptor A3 expressed in CHO cell membranes incubated for 60 mins by radioligand competition assay; parameters: species or system Cell membrane
T5 sequence (P0DMS8 whole entry): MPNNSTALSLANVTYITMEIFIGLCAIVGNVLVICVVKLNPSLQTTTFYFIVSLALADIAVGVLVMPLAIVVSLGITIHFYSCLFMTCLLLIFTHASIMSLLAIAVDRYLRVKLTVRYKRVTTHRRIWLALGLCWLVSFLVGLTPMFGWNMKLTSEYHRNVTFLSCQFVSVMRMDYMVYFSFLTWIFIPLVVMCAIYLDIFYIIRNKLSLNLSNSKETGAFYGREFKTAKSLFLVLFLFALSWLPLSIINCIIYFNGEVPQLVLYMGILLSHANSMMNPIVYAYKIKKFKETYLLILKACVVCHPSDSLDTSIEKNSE

[6] = biological target: T6, Adenosine receptor A2b (Homo sapiens) (UniProt P29275); test: Displacement of [3H]PSB-603 from human adenosine receptor A2B expressed in CHO cell membranes at 0.1 uM incubated for 75 mins by radioligand competition assay relative to control; details: Cell membrane
T6 sequence (whole entry): T4 sequence (P29275 whole entry)
Outline: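 CHO membranes expressing human or rat A2B, [3H]PSB-603 0.3 nM. Nonspecific binding defined by 10 µM DPCPX. Preincubated 20 min with adenosine deaminase, then 75 min at rt in Tris-HCl pH 7.4 with 2.5% DMSO. Filters washed with ice-cold 50 mM Tris-HCl containing 0.1% BSA; scintillation counting.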

[7] = biological target: T7, Adenosine receptor A3 (Homo sapiens) (UniProt P0DMS8); test: Displacement of [3H]PSB-11 from human adenosine receptor A3 expressed in CHO cell membranes at 0.1 uM incubated for 60 mins by radioligand competition assay; details: Cell membrane
T7 sequence (whole entry): T5 sequence (P0DMS8 whole entry)
Outline: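 CHO membranes expressing human A3, [3H]PSB-11 0.5 nM. Nonspecific binding defined by 100 µM R-PIA. Adenosine deaminase preincubation 20 min, then 60 min at rt in 50 mM Tris-HCl pH 7.4 with 2.5% DMSO. Filtered on GF/B, scintillation counted.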

Adenosine receptor A3 [8] = biological target: T8, Adenosine receptor A3 (Rattus norvegicus, UniProt P28647); test: Displacement of [3H]NECA from rat adenosine receptor A3 expressed in CHO cell membranes incubated for 60 mins by radioligand competition assay; parameters: species or system Cell membrane
T8 sequence (P28647 whole entry): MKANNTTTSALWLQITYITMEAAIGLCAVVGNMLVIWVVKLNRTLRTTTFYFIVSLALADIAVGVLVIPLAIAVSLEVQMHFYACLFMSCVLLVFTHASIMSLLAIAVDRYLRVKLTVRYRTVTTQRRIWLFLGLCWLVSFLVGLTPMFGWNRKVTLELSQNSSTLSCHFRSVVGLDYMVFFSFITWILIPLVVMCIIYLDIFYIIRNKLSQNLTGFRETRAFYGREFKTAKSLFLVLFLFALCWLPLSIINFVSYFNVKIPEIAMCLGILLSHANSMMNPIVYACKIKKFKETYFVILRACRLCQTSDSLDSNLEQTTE

Adenosine receptor A2a [9] = biological target: T3, Adenosine receptor A2a; test: Displacement of [3H]MSX2 from human adenosine receptor A2A expressed in HEK293 cell membranes at 0.1 uM incubated for 30 mins by radioligand competition assay relative to control; details: Cell membrane
Outline: (§1)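 A2A binding, [3H]MSX-2 1.0 nM. Membranes: rat brain striatum, or HEK293 cells expressing human A2A. Adenosine deaminase preincubation 20 min, then 30 min at rt in 50 mM Tris-HCl pH 7.4 with 2.5% DMSO. Nonspecific binding defined by 50 µM NECA. GF/B filtration, scintillation counting. Single-concentration percent inhibition, ≥3 experiments in duplicate or triplicate.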

[10] = biological target: T9, Adenosine receptor A1 (Rattus norvegicus) (UniProt P25099); test: Displacement of [3H]CCPA from adenosine receptor A1 in rat brain cortex membranes at 0.1 uM incubated for 90 mins by radioligand competition assay; details: Cell membrane
T9 sequence (whole entry): T2 sequence (P25099 whole entry)
Outline: (§2)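 A1 competition binding with [3H]CCPA, 0.5 nM. Membranes: CHO cells expressing human A1, or rat brain cortex. Membranes preincubated 20 min with adenosine deaminase (2 U/mL per mg protein). Incubation 90 min at rt in 50 mM Tris-HCl pH 7.4 with 2.5% final DMSO. Nonspecific binding defined by 10 µM 2-chloroadenosine. GF/B filtration, scintillation counting.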

Adenosine receptor A1 [11] = biological target: T2, Adenosine receptor A1; test: Displacement of [3H]DPCPX from rat brain cortical membrane A1AR in absence of GTP by scintillation counting analysis; format: cell membranes, Cortex, Cell membrane
Adenosine receptor A1 [12] = biological target: T2, Adenosine receptor A1; test: Displacement of [3H]DPCPX from rat brain cortical membrane A1AR in presence of 100 uM of GTP by scintillation counting analysis; format: cell membranes, Cortex, Cell membrane
Adenosine receptor A1 [13] = biological target: T2, Adenosine receptor A1; test: Displacement of [3H]CCPA from rat adenosine receptor A1 by radioligand competition assay; outline: as §2
Adenosine receptor A1 [14] = biological target: T2, Adenosine receptor A1; test: Displacement of [3H]DPCPX from rat adenosine receptor A1 by radioligand competition assay
Outline: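 Rat brain cortical membranes, [3H]DPCPX 0.4 nM. Nonspecific binding defined by 10 μM DPCPX. Curves run with and without 100 μM GTP. Incubation 90 min at rt in 50 mM Tris-HCl pH 7.4, after 20 min adenosine deaminase preincubation. Filtration, then scintillation counting. GTP shift is the IC50 with GTP divided by the IC50 without GTP.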

[15] = biological target: Adenosine receptor A2a (Rattus norvegicus) (UniProt P30543); test: Displacement of [3H]MSX2 from adenosine receptor A2A in rat brain striatum membranes at 0.1 uM incubated for 30 mins by radioligand competition assay relative to control; details: Cell membrane; outline: as §1
[16] = in the assay text read “at 1 uM” for “at 0.1 uM”
[17] = dose 1 µM, in the assay text read “1 uM” for “0.1 uM”

T3 sequence (P29274 whole entry): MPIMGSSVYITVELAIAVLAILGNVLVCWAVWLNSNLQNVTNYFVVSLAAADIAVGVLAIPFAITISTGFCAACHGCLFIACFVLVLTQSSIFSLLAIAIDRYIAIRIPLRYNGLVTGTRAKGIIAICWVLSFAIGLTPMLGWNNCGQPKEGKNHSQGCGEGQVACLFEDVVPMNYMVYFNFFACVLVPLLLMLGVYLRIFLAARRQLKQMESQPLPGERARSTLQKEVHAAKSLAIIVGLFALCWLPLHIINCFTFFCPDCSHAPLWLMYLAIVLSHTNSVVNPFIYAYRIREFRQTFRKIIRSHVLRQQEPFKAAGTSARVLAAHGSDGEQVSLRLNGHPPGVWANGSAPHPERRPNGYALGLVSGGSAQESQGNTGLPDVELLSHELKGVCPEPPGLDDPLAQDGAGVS
Sequence of Adenosine receptor A2a (Rattus norvegicus) (P30543 whole entry): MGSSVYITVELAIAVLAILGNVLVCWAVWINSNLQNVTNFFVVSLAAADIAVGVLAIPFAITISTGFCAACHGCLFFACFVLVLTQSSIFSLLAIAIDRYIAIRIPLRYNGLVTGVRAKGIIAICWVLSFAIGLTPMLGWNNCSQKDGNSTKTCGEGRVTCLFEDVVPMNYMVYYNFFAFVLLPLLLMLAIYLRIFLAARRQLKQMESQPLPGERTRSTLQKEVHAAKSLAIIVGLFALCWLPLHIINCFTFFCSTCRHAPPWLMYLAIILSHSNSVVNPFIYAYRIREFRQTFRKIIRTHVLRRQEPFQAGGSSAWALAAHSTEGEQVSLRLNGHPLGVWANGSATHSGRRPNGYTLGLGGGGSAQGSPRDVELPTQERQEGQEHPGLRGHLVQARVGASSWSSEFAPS
Sequence of Adenosine receptor A2a (Rattus norvegicus, UniProt P30543) (P30543 whole entry): as above

pKi (Adenosine receptor A1 [1])	pKi (Adenosine receptor A1 [2])	pKi (Adenosine receptor A2a [3])	pKi (Adenosine receptor A2a [4])	pKi (Adenosine receptor A2b)	pKi (Adenosine receptor A3 [5])	inhibition [6] [%]	inhibition ([7]; filed as antagonist, dose 0.1 µM) [%]	pKi (Adenosine receptor A3 [8])	inhibition (Adenosine receptor A2a [9]; [16]) [%]	inhibition [10] [%]	pIC50 (Adenosine receptor A1 [11])	pIC50 (Adenosine receptor A1 [12])	pKi (Adenosine receptor A1 [13])	pKi (Adenosine receptor A1 [14])	inhibition [7, 17] [%]	inhibition ([10]; filed as antagonist) [%]	inhibition [15] [%]	inhibition (Adenosine receptor A2a [9]; filed as antagonist, in the assay text read “1 uM” for “0.1 uM”) [%]	Structure (SMILES)
6.75	8.17	6.88	7.13	< 7.00	6.91	15	100	–	–	–	–	–	–	–	–	–	–	–	O=C(Nc1nc(-c2ccccc2)c(C(=O)c2ccc(F)cc2F)s1)c1ccco1
< 6.00	< 6.00	< 6.00	< 6.00	< 7.00	8.19	30	–	6.01	11	25	–	–	–	–	–	–	–	–	COc1ccc(-n2c(-c3sc(NC(=O)c4ccco4)nc3-c3ccccc3)nc3ccccc3c2=O)cc1
8.12	9.46	< 6.00	5.92	< 7.00	7.37	2	–	–	–	–	10.17	10.08	9.46	10.20	–	–	–	–	Cc1ccc(C(=O)c2sc(NC(=O)c3ccco3)nc2-c2ccccc2)cc1
< 6.00	–	< 6.00	< 6.00	< 7.00	< 6.00	0	–	–	14	–	–	–	–	–	24	54	16	–	COc1ccc(C(=O)Nc2nc(-c3ccccc3)c(C(=O)c3ccc(F)cc3F)s2)cc1
< 6.00	< 6.00	< 6.00	< 6.00	< 7.00	6.89	1	–	–	5	26	–	–	–	–	–	–	33	–	O=C(Nc1nc(-c2ccccc2)c(-c2nc3ccccc3c(=O)n2-c2ccccc2)s1)c1ccco1
7.26	8.55	7.11	< 6.00	< 7.00	7.17	–	–	–	–	–	8.50	8.50	8.55	8.53	–	–	–	–	O=C(Nc1nc(-c2ccccc2)c(C(=O)c2ccc(F)cc2F)s1)c1ccccc1
< 6.00	< 6.00	< 6.00	< 6.00	< 7.00	7.32	1	–	6.22	8	24	–	–	–	–	–	–	14	–	O=C(Nc1nc(-c2ccccc2)c(-c2nc3ccccc3c(=O)n2-c2ccc(Cl)cc2)s1)c1ccco1
7.61	9.03	7.41	5.78	< 7.00	6.37	–	–	–	–	–	10.03	10.01	9.03	10.06	–	–	–	–	O=C(Nc1nc(-c2ccccc2)c(C(=O)c2ccc(Cl)cc2)s1)c1ccccc1
7.44	8.83	< 6.00	< 6.00	< 7.00	7.60	2	–	< 6.00	–	–	–	–	–	–	–	–	32	41	COc1ccc(C(=O)Nc2nc(-c3ccccc3)c(C(=O)c3ccccc3)s2)cc1
7.87	8.75	< 6.00	< 6.00	< 7.00	< 6.00	–	–	–	–	–	–	–	–	–	37	–	16	–	COc1ccc(C(=O)Nc2nc(-c3ccccc3)c(C(=O)c3ccc(OC)cc3)s2)cc1
